Screening results deposited in PubChem BioAssay by several laboratories.
An excerpt weighted towards active compounds, which were near 2.7% of everything screened.
Wee1 stabilizer – Wee1 degradation inhibitors, primary screen, cell-based, HeLa, Wee1K328M-luciferase, luminescence. Wee1-like protein kinase (Homo sapiens), P30291. HeLa Luc-Wee1K328M stability; 100% = proteasome inhibitor MG132 effect. reporter increase, % at 5 µM. actives 1.2% (n = 220,000). AID 1321, 2008;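 active = activation above the mean of all tested compounds plus 3 SD, set per screening run, cut at about 8.8% in these data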;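 note: cells exposed to compound for 20 h before luminescence read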
Target sequence (P30291 whole entry K328M): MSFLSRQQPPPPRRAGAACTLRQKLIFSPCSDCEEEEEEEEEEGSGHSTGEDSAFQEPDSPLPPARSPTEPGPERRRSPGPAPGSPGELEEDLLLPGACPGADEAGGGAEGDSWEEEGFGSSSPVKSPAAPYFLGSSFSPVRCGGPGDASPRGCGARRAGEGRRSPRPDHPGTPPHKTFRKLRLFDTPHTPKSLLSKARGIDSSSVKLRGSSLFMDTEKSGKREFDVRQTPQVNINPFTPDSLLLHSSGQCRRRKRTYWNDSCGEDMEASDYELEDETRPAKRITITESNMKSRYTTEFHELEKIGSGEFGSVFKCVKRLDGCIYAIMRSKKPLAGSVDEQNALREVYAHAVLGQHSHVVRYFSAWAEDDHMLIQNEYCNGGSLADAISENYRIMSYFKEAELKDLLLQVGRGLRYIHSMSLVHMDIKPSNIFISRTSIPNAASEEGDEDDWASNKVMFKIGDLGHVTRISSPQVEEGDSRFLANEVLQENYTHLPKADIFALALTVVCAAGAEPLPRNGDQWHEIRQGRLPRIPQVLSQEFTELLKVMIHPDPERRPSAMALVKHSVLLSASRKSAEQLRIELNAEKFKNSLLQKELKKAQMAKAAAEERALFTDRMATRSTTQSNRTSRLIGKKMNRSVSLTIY
p97 inhibitor – inhibitors of human p97 ATPase, primary screen, biochemical; recombinant p97 ATPase, Kinase-Glo ATP luminescence, 3 h; inhibition, % at 8 µM; Transitional endoplasmic reticulum ATPase (Homo sapiens), P55072; actives 0.42% (n = 220,000); in the data active = inhibition above about 15%
zVAD death inh – inhibitors of zVAD-triggered necroptosis, primary screen, L929 cells. viability rescue, % at 10 µM. AID 1377, 2008. L929 zVAD necroptosis rescue, ATP luminescence, 24 h; with zVAD 60 µM. actives 0.38% (n = 220,000);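 active = activation, scaled between plate controls, above about 75%, limit read from the data; inactive = activation under that limit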
PfM18AAP inh – PfM18AAP inhibitors, malaria aminopeptidase, primary screen, biochemical, QFRET, recombinant enzyme. AID 1822, 2009. H-Glu-NHMec fluorogenic cleavage. M18 aspartyl aminopeptidase (Plasmodium falciparum 3D7). actives 1.2% (n = 290,000). inhibition, % at 7.35 µM;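 active = inhibition above the campaign mean inhibition over all tested compounds plus 3 SD, cut at about 28% in these data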
TNF death inh – inhibitors of TNF-alpha triggered necroptosis, primary screen, cell-based, Jurkat FADD-/-, single concentration. activation (protection from cell death), % at 10 µM. actives 0.068% (n = 220,000). Jurkat FADD-/- TNF necroptosis rescue, ATP luminescence, 24 h; 0 = TNF only, 100 = no-TNF cells. AID 463075, 2010;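 active = activation, meaning protection from cell death, of at least 50% relative to plate controls; inactive = activation below 50%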;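 note: necroptosis triggered by 40 ng/mL TNF-alpha added together with compound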
RBBP9 inh – human RBBP9 inhibitors, primary screen, biochemical, fluorescence polarization, FP-Rh probe, HTS; AID 1515, 2009; actives 0.2% (n = 220,000); recombinant RBBP9; inhibition, % at 7.94 µM;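 active = inhibition above the campaign mean of all tested compounds plus 3 SD, cut at about 14% in these data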
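Measured by: FP readout at 525/598 nm; material: recombinant human RBBP9; also added: Serine-hydrolase probe FP-Rh, 375 nM pre-mixing; medium: Tris buffer pH 8.0, NaCl, Pluronic; replication: one well per compound; doses: one concentration, 7.94 µM nominal, 0.794% DMSO; timing: preincubation 30 min plus labeling 45 min at 25 °C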
Wee1 stab conf – Wee1 degradation inhibitors, confirmation, cell-based, HeLa, Wee1K328M-luciferase, luminescence, triplicate | shares compounds with Wee1 stabilizer | AID 1410, 2008 | HeLa Luc-Wee1K328M degradation; vehicle 0%, proteasome-blocked wells 100% | activation, % at 5 µM | actives 4% (n = 1,100); in the data active = activation above about 8.9%
Numbers stand for hits; - = inactive; . = not tested or not shown.

SMILES	Wee1 stabilizer	p97 inhibitor	zVAD death inh	PfM18AAP inh	TNF death inh	RBBP9 inh	Wee1 stab conf
Cc1cc2nc(-c3cccc(NC(=O)c4ccc(Br)o4)c3C)oc2cc1C	14.2	-	-	-	-	-	-
O=C(O)CCCn1c(O)c(C=C2N=c3ccccc3=N2)sc1=S	-	-	-	-	-	-	.
O=C(Cc1c[nH]c2ccccc12)NCc1ccccc1F	-	-	-	-	-	-	.
CCCCc1c(C)nc(Nc2ccc(OC)cc2)[nH]c1=O	18.5	-	-	-	-	-	-
NS(=O)(=O)c1ccc(NC(=S)NC(=O)c2cccs2)cc1	19.2	-	-	-	-	-	-
CN(C)C(=O)COC(=O)c1ccccc1NC(=O)c1ccco1	-	-	-	-	-	-	.
O=C(CNc1ccccc1)Nc1cccc2ccccc12	.	.	.	-	.	.	.
CCOc1ccc(C2C3=C(CCCC3=O)Nc3ccc4ncccc4c32)cc1 (centres undefined)	-	-	-	-	-	-	.
COc1ccccc1-c1ccc(SCc2ccccc2F)nn1	13.1	-	-	-	-	-	13.9
Cc1ccc2cc3c(N)c(C(=O)Nc4c(C)[nH]c(=O)[nH]c4=O)sc3nc2c1	11.7	-	-	-	-	-	-
COc1ccc(C(=O)Nc2cccc(NC(=O)c3cccs3)c2)cc1OC	.	.	.	-	.	.	.
COc1ccc(CCC(=O)N(C)CC(=O)Nc2cc(C)ccc2C)cc1	17.4	-	-	-	-	-	-
C=CCn1cnc2c(nnn2-c2ccc(C)c(C)c2)c1=O	-	-	-	-	-	-	.
COc1ccc(CN(CC(=O)NCc2ccco2)C(=O)CNS(=O)(=O)c2ccc(C)cc2)cc1	.	.	.	-	.	.	.
COc1cc(C2Nc3cc(Cl)c(S(N)(=O)=O)cc3S(=O)(=O)N2)cc(OC)c1OC (centres undefined)	11.6	-	-	-	-	-	-
COc1ccc(OC)c2sc(N3CCN(c4ccccc4)CC3)nc12	21.8	-	-	-	-	-	-
COC(=O)CC1C(=O)NCCN1C(=O)CSc1nc2ccccc2o1 (centres undefined)	12	-	-	-	-	-	-
O/N=C/c1ccc2cccc(OCc3ccccc3)c2n1	.	.	.	-	.	.	.
O=C(CCNC(=O)c1ccccc1Cl)Nc1nnc(C2CC2)s1	-	-	-	-	-	-	.
CCOC(=O)N1CCN(C(=O)CSc2nc3ccccc3c(=O)n2-c2ccccc2)CC1	11.3	-	-	-	-	-	-
CC(=O)c1c(C)[nH]c(C(=O)NCc2ccco2)c1C	11.7	-	-	-	-	-	-
COc1cccc(/C=N/NC(=O)c2cc3c(OC)c(OC)ccc3[nH]2)c1OC	11.6	-	-	-	-	-	10.3
c1ccc2c(c1)[nH]c1nc(SCCN3CCOCC3)nnc12	-	-	-	-	-	-	.
CSCC[C@H](NC(=O)OC(C)(C)C)C(=O)N1CCC(C(=O)N[C@@H](C)C(=O)NC(C)c2ccccc2)CC1 (some centres undefined)	.	.	.	-	.	.	.
O=C(NCCOc1ccccc1)c1cc(C(=O)NCCOc2ccccc2)cc([N+](=O)[O-])c1	-	-	-	-	-	-	.
Cc1ccc(C2OC3=C(C(=O)CC(C)(C)C3)C(N)=C2C#N)o1 (centres undefined)	15.2	-	-	-	-	-	-
O=C(O)c1ccc(CSc2nnc(COc3ccccc3)o2)cc1	14	-	-	-	-	-	-
CCN1CCN(c2nc(Nc3ccc(OC)cc3)nc(N)c2[N+](=O)[O-])CC1	11.6	-	-	-	-	-	-
CC1CCCCN1C(=O)CSc1nnc(-c2c[nH]c3ccccc23)o1 (centres undefined)	12.6	-	-	-	-	-	-
COc1cc(/C=N/N=C(/C(=O)c2ccccc2)c2ccccc2)cc(OC)c1O	12.3	-	-	-	-	-	-
